ChEMBL document CHEMBL5712908, “A genome-wide RNAi screen reveals essential therapeutic targets of breast cancer stem cells” (2019)
The source made the active and inactive calls. The rule behind the calls is not given here.

Legend:
[1] = test system: SUM149PT; experiment: Anticancer activity against human SUM149 cells assessed as ALDHbr cells by LSR2 cytometer (reference value: 6.8%); format: functional
Method in brief: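 Cells continuously exposed to drug for 72 h in adherent culture; single-cell suspensions stained with ALDEFLUOR kit and ALDH-high population measured by flow cytometry (LSR2) against a DEAB control. Residual ALDHbr proportion reported (n = 8), mean ± SD, Student's t-test.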

[2] = target: Histone-lysine N-methyltransferase EZH2 (Homo sapiens) (UniProt Q15910); experiment: Inhibition of EZH2 in human SUM159 cells assessed as increase in ALDHbr cells by LSR2 cytometer (reference value: 4.8%); format: cell-based; set-up: scale not given: the % may be the effect or the level left; details: dose 0.0 µM
Sequence of Histone-lysine N-methyltransferase EZH2 (Homo sapiens) (Q15910 whole entry, looked up): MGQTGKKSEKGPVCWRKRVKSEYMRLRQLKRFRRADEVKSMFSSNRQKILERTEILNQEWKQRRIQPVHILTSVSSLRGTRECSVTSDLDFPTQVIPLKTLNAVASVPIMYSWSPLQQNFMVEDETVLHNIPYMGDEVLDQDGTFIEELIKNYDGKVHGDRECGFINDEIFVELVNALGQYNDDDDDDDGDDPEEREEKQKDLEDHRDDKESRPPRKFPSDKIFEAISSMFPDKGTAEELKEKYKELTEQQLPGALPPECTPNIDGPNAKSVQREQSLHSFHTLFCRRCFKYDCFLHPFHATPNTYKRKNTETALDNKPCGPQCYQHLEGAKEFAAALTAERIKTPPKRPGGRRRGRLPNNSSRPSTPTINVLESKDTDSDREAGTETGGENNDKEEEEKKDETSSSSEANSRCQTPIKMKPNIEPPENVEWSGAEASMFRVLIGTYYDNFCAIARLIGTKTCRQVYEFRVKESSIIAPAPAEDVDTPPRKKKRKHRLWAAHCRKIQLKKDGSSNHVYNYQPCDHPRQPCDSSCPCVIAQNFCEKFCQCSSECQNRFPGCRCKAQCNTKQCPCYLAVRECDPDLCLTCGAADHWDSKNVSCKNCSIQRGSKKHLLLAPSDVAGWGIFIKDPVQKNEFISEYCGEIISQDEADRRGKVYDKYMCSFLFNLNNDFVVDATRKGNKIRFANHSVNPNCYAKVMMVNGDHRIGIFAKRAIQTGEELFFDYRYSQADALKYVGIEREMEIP
Method in brief: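 SUM159 cells exposed continuously for 72 h in adherent culture to graded doses centred on the IC50. ALDHbr proportion measured by ALDEFLUOR flow cytometry (LSR2) with DEAB as negative control; n = 10.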

[3] = target: Runt-related transcription factor 1 (Homo sapiens) (UniProt Q01196); experiment: Inhibition of RUNX1 in human SUM149 cells assessed as K-score by measuring ALDHbr cells by LSR2 cytometer; format: cell-based
Sequence of Runt-related transcription factor 1 (Homo sapiens) (Q01196 whole entry): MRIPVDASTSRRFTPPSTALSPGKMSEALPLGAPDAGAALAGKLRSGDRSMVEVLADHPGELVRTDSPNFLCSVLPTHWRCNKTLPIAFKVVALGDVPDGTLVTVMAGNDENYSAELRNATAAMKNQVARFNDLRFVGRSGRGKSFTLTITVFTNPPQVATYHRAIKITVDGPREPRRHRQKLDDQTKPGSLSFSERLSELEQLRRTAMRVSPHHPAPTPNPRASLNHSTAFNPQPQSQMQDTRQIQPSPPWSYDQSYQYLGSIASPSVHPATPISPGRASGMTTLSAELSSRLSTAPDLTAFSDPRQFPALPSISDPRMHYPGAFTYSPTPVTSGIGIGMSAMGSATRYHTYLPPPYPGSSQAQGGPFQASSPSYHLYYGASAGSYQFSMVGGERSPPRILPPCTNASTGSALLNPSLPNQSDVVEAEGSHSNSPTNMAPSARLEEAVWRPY
Method in brief: (§1)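 Cell lines exposed for 72 h in adherent culture to a range of concentrations centred on the MTS-derived IC50. ALDHbr proportion measured by ALDEFLUOR flow cytometry (LSR2). K-score is the linear regression coefficient, on log10-transformed doses, between the untreated condition and the dose predicted to give a 50% decrease or increase in ALDHbr proportion versus control.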

[4] = target: Runt-related transcription factor 1 (Homo sapiens) (UniProt Q01196); experiment: Inhibition of RUNX1 in human SUM159 cells assessed as K-score by measuring ALDHbr cells by LSR2 cytometer; format: cell-based; method in brief: as §1
[5] = target: Runt-related transcription factor 1 (Homo sapiens) (UniProt Q01196); experiment: Inhibition of RUNX1 in human BrCa-MZ-01 cells assessed as K-score by measuring ALDHbr cells by LSR2 cytometer; format: cell-based; method in brief: as §1
[6] = target: Runt-related transcription factor 1 (Homo sapiens) (UniProt Q01196); experiment: Inhibition of RUNX1 in human MDA-MB-436 cells assessed as K-score by measuring ALDHbr cells by LSR2 cytometer; format: cell-based; method in brief: as §1
[7] = target: Runt-related transcription factor 1 (Homo sapiens) (UniProt Q01196); experiment: Inhibition of RUNX1 in human S68 cells assessed as K-score by measuring ALDHbr cells by LSR2 cytometer; format: cell-based; method in brief: as §1
[8] = target: Histone acetyltransferase p300 (Homo sapiens) (UniProt Q09472); experiment: Inhibition of EP300 in human MDA-MB-436 cells assessed as K-score by measuring ALDHbr cells by LSR2 cytometer; format: cell-based
Sequence of Histone acetyltransferase p300 (Homo sapiens) (Q09472 whole entry): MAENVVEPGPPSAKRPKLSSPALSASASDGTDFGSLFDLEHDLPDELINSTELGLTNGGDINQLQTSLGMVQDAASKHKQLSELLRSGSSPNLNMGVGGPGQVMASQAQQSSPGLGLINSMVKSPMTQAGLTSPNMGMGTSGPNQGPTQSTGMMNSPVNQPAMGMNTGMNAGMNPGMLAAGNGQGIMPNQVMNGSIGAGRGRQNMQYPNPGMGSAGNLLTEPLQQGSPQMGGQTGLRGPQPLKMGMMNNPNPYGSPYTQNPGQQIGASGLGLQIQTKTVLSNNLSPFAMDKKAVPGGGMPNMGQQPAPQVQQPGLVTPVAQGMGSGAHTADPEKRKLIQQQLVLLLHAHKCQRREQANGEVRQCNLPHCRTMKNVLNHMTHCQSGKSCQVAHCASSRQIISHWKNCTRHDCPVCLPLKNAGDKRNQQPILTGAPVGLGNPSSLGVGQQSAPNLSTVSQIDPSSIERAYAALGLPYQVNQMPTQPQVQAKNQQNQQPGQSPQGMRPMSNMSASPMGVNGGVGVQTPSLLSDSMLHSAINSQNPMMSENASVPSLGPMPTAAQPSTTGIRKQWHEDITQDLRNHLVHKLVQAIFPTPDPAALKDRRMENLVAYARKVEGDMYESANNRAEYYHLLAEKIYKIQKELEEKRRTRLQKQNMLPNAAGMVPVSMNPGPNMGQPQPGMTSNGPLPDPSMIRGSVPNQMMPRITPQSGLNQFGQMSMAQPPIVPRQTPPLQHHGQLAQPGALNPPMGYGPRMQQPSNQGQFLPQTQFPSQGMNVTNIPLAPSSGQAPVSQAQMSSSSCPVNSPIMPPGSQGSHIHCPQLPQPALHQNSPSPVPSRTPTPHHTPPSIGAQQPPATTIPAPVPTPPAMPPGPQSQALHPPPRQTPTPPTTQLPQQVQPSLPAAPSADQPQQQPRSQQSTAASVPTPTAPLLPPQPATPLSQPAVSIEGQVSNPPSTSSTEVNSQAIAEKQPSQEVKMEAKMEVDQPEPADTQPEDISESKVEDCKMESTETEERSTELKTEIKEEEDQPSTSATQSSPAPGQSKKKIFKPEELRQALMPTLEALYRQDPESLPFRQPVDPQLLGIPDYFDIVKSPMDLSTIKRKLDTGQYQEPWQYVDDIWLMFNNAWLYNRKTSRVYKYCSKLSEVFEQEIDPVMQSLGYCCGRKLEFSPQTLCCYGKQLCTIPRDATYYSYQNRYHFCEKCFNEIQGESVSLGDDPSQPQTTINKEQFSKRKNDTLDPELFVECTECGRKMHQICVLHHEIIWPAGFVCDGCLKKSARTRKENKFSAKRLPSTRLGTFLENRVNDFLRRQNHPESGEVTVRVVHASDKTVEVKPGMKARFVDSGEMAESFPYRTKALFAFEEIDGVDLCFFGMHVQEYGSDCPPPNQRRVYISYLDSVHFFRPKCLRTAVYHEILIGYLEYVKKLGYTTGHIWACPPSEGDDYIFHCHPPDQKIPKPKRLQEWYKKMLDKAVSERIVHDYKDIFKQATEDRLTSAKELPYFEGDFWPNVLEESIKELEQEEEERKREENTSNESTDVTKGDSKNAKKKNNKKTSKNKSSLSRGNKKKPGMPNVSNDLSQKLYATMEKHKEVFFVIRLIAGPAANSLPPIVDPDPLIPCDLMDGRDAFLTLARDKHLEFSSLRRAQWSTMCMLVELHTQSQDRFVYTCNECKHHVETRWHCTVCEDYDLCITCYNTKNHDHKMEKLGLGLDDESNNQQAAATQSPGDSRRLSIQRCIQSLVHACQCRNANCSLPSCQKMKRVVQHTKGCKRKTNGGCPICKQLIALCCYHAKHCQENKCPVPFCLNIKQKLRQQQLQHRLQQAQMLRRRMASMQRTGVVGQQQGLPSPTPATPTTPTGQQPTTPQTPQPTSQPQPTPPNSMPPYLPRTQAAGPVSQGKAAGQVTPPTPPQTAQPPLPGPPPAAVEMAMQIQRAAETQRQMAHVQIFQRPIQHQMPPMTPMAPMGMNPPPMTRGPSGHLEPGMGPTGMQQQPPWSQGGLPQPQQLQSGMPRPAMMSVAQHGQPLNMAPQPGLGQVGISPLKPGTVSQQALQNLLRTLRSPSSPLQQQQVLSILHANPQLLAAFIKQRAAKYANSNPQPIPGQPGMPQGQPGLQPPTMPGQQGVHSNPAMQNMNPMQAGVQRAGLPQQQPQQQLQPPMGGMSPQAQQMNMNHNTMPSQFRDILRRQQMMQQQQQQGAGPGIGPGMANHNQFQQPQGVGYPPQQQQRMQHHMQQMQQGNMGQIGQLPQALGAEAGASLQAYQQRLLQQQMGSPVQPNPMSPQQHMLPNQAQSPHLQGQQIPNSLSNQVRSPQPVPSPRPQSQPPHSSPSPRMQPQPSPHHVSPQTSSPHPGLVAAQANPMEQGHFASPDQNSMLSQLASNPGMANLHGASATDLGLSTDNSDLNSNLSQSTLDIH
Method in brief: (§2)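 Breast cancer lines exposed continuously for 72 h in adherent culture to a range of doses centred on the MTS-derived IC50 (72 h MTS, absorbance 540 nm). ALDHbr fraction measured by ALDEFLUOR flow cytometry (LSR2) with DEAB control. K-score = linear regression coefficient between untreated condition and the log10 dose at which ALDHbr proportion changes by 50% versus control.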

[9] = target: Histone acetyltransferase p300 (Homo sapiens) (UniProt Q09472); experiment: Inhibition of EP300 in human S68 cells assessed as K-score by measuring ALDHbr cells by LSR2 cytometer; format: cell-based; method in brief: as §2
[10] = target: Histone acetyltransferase p300 (Homo sapiens) (UniProt Q09472); experiment: Inhibition of EP300 in human SUM159 cells assessed as K-score by measuring ALDHbr cells by LSR2 cytometer; format: cell-based; method in brief: as §2
[11] = target: Histone acetyltransferase p300 (Homo sapiens) (UniProt Q09472); experiment: Inhibition of EP300 in human BrCa-MZ-01 cells assessed as K-score by measuring ALDHbr cells by LSR2 cytometer; format: cell-based; method in brief: as §2
[12] = target: Histone acetyltransferase p300 (Homo sapiens) (UniProt Q09472); experiment: Inhibition of EP300 in human SUM149 cells assessed as K-score by measuring ALDHbr cells by LSR2 cytometer; format: cell-based; method in brief: as §2
[13] = test system: SUM-159-PT; experiment: Anticancer activity against human SUM159 cells assessed as decrease in secondary tumor sphere formation incubated for 72 hrs by Extreme limiting dilution analysis; format: functional, cell-based
Method in brief: (§3)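 Cells drug-treated in adherent culture for 72 h, then plated as single cells in ultra-low attachment 96-well plates in serum-free mammary epithelium basal medium. Plating at 25/10/5/3/2/1 cells per well, 18–36 wells per condition. Wells with ≥1 sphere after 10 days scored positive. Secondary spheres were made by dissociating primary spheres. Frequency by ELDA; n = 4; pairwise chi-square test.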

[14] = test system: SUM-159-PT; experiment: Anticancer activity against human SUM159 cells assessed as decrease in primary tumor sphere formation incubated for 72 hrs by Extreme limiting dilution analysis; format: functional, cell-based; method in brief: as §3
[15] = test system: SUM-159-PT; experiment: Antitumor activity against human SUM159 cells assessed as K-score by measuring ALDHbr cells by LSR2 cytometer; format: functional; method in brief: as §1
[16] = test system: MDA-MB-436; experiment: Antitumor activity against human MDA-MB-436 cells assessed as K-score by measuring ALDHbr cells by LSR2 cytometer; format: functional; method in brief: as §1
[17] = Antitumor activity against human BrCa-MZ-01 cells assessed as K-score by measuring ALDHbr cells by LSR2 cytometer; format: functional; method in brief: as §1
[18] = Antitumor activity against human S68 cells assessed as K-score by measuring ALDHbr cells by LSR2 cytometer; format: functional; method in brief: as §1
[19] = test system: SUM149PT; experiment: Antitumor activity against human SUM149 cells assessed as K-score by measuring ALDHbr cells by LSR2 cytometer; format: functional; method in brief: as §1
[20] = target: T1, Double-stranded RNA-specific editase 1 (Homo sapiens) (UniProt P78563); experiment: Inhibition of ADARB1 in human BrCa-MZ-01cells assessed as K-score by measuring ALDHbr cells by LSR2 cytometer; format: cell-based; method in brief: as §2
T1 sequence (whole entry): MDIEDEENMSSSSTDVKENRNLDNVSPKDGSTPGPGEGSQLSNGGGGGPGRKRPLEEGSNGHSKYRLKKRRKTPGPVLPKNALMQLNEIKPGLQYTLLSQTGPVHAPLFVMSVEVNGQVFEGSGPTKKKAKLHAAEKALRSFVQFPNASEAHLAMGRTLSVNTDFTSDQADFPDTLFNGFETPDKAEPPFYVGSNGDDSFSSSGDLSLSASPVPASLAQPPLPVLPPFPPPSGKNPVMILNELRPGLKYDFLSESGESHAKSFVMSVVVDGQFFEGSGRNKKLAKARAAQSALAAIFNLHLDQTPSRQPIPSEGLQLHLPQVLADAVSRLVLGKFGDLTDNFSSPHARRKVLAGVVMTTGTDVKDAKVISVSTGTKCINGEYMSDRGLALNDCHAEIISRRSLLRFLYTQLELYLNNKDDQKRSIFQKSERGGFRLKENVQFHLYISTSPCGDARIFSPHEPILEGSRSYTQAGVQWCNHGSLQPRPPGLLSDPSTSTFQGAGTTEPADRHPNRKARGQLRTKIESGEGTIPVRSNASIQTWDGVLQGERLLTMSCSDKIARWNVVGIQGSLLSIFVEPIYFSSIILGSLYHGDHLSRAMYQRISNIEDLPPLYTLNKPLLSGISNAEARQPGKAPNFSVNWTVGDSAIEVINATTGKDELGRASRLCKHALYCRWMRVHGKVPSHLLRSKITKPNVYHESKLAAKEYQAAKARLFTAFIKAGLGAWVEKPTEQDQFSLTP

[21] = target: T1, Double-stranded RNA-specific editase 1 (Homo sapiens); experiment: Inhibition of ADARB1 in human MDA-MB-436 cells assessed as K-score by measuring ALDHbr cells by LSR2 cytometer; format: cell-based; method in brief: as §2
[22] = target: T1, Double-stranded RNA-specific editase 1 (Homo sapiens); experiment: Inhibition of ADARB1 in human SUM149 cells assessed as K-score by measuring ALDHbr cells by LSR2 cytometer; format: cell-based; method in brief: as §2
[23] = target: T1, Double-stranded RNA-specific editase 1 (Homo sapiens); experiment: Inhibition of ADARB1 in human SUM159 cells assessed as K-score by measuring ALDHbr cells by LSR2 cytometer; format: cell-based; method in brief: as §2
[24] = target: T1, Double-stranded RNA-specific editase 1 (Homo sapiens); experiment: Inhibition of ADARB1 in human S68 cells assessed as K-score by measuring ALDHbr cells by LSR2 cytometer; format: cell-based; method in brief: as §2

SMILES: CCN(CC)c1ccc(C=O)cc1
- Activity [1]: 0.3%
- Activity [2]: 0.2%

SMILES: O=C1CN=C(c2ccc[nH]2)c2cc(Cl)ccc2N1
- Activity [3]: -0.04
- Activity [4]: 0.09
- Activity [5]: -0.04
- Activity [6]: 0
- Activity [7]: -0.07

SMILES: CCC(=O)N1CCOc2c(cc(-c3ccc(OC)c(OC)c3)cc2OC[C@H]2CCCN(C)C2)C1
- Activity [8]: 0.14
- Activity [9]: 0.22
- Activity [10]: 0.02
- Activity [11]: 0.01
- Activity [12]: 0.1

SMILES: CCCc1cc(C)[nH]c(=O)c1CNC(=O)c1cc(-c2ccnc(N3CCN(C)CC3)c2)cc2c1cnn2C(C)C
- Activity [13]: inactive
- Activity [14]: inactive

SMILES: CCN(CC)CCCC(C)Nc1ccnc2cc(Cl)ccc12 (centres undefined) [CHLOROQUINE]
- Activity [15]: 0.04
- Activity [16]: -0.06
- Activity [17]: -0.02
- Activity [18]: -0.02
- Activity [19]: -0.01

SMILES: Nc1ncnc2c1nnn2[C@@H]1O[C@H](CO)[C@@H](O)[C@H]1O
- Activity [20]: -0.01
- Activity [21]: -0.02
- Activity [22]: 0.12
- Activity [23]: -0.11
- Activity [24]: -0.01
